# Laboratory results from ChEMBL document CHEMBL3124932, “Design, synthesis and evaluation of genistein-O-alkylbenzylamines as potential multifunctional agents for the treatment of Alzheimer's disease” (Eur J Med Chem, 2014).
# Experiments:
# [1] = molecular target: T1, Acetylcholinesterase (Electrophorus electricus, UniProt O42275); experiment: Inhibition of electric eel AchE using acetylthiocholine iodide as substrate after 15 mins by Ellman's method
# [2] = Antioxidant activity assessed as trolox equivalent of APPH-induced radical scavenging activity at 1 to 10 uM preincubated for 15 mins followed by AAPH challenge measured every minute for 90 minutes by ORAC fluorescence assay; assay type: functional
# Procedure, shortened: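 ORAC-FL in phosphate buffer pH 7.4. Samples (1–10 µM) preincubated with fluorescein (150 nM final) 15 min at 37 °C, then AAPH (12 mM final) added. Fluorescence (ex 485/em 535 nm) read each minute for 90 min. Net AUC over blank converted to Trolox equivalents using a 1–8 µM Trolox curve. Duplicates, at least 3 independent assays.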
# [3] = molecular target: T2, Acetylcholinesterase (Rattus norvegicus, UniProt P37136); experiment: Inhibition of rat cortex homogenate AchE using acetylthiocholine iodide as substrate after 15 mins by Ellman's method
# T2 sequence (P37136 whole entry): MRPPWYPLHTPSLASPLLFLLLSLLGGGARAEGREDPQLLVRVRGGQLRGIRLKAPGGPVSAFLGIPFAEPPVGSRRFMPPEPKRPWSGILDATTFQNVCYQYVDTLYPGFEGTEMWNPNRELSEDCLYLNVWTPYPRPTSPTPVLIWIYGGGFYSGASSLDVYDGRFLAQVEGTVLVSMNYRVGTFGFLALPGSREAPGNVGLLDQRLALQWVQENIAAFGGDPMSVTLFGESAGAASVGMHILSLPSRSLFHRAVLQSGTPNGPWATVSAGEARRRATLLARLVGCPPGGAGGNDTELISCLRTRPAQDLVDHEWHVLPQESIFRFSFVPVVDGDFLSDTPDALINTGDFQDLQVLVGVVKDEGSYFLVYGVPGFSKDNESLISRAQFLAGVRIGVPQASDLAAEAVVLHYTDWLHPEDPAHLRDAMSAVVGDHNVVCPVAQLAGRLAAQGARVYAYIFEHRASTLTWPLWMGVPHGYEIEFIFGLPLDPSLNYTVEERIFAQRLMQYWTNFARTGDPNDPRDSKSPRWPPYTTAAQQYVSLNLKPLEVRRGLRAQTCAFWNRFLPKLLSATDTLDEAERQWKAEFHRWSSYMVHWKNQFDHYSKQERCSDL
# [4] = molecular target: T1, Acetylcholinesterase; experiment: Mixed-type inhibition of electric eel AchE using acetylthiocholine as substrate after 15 mins by Lineweaver-Burk plot analysis
# Procedure, shortened: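 Purified eel AChE in 0.1 M phosphate pH 8.0 with DTNB. Three inhibitor concentrations preincubated with enzyme 15 min at 37 °C, then acetylthiocholine added at varied concentrations. Hydrolysis followed at 412 nm, with no-inhibitor controls. Lineweaver-Burk plots fitted by weighted least squares; slopes replotted against inhibitor concentration, Ki taken as the negative x-intercept.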
# [5] = molecular target: Butyrylcholinesterase (Rattus norvegicus) (UniProt Q9JKC1); experiment: Inhibition of rat serum BuChE using butyrylthiocholine iodide as substrate at 50 uM after 15 mins by Ellman's method
# Procedure, shortened: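 Modified Ellman assay in phosphate buffer pH 7.4. Enzyme sources: AChE from 5% rat cortex homogenate, preincubated 5 min with iso-OMPA to block BuChE; BuChE from 25% rat serum. Substrates were acetylthiocholine or butyrylthiocholine iodide. Compounds incubated 15 min at 37 °C, then DTNB added; A405 read. IC50 derived; triplicate, 3 independent experiments; "no active" means under 5% inhibition at 50 µM.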
# [6] = molecular target: Amyloid-beta precursor protein (Homo sapiens) (UniProt P05067); experiment: Inhibition of self-induced amyloid beta (1 to 42) (unknown origin) aggregation after 24 hrs by thioflavin T fluorescence method
# Procedure, shortened: (§1)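 HFIP-pretreated Aβ1-42 (25 µM final) incubated with compound (10–50 µM) in 50 mM phosphate pH 7.4 for 24 h at 37 °C, wells sealed. ThT in glycine-NaOH pH 8.5 added; fluorescence ex 446/em 490 nm. DMSO 12.5% final. Percent inhibition relative to peptide without inhibitor; triplicate, mean of 3 independent experiments.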
# [7] = tested on: Mus musculus; experiment: Cognition enhancing effect against scopolamine-induced memory deficit in po dosed Kunming mouse assessed as increase in latency time administered 1 hr before training followed by scopolamine challenge for 7 days measured after 24 hrs by step-down passive avoidance test; assay type: functional, organism-based
# Procedure, shortened: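 Kunming mice, six weeks old, 18–22 g, either sex, n=10 per group. Oral dosing at 2, 6, 18 or 3, 9, 27 mg/kg in vegetable oil, 1 h before training; vehicle as negative control. Scopolamine (3 mg/kg i.p., in saline) given 30 min later. Behavioural testing after 7 days of treatment. Step-down training used a 0.5 mA, 2 s foot shock. Latency measured 24 h later, cut-off 300 s; mean ± SEM.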
# [8] = molecular target: Amyloid-beta precursor protein (Homo sapiens) (UniProt P05067); experiment: Inhibition of self-induced amyloid beta (1 to 42) (unknown origin) aggregation at 25 uM after 24 hrs by thioflavin T fluorescence method; procedure, shortened: as §1
# [9] = molecular target: Acetylcholinesterase (Homo sapiens, UniProt P22303); experiment: Inhibition of human erythrocytes AchE using acetylthiocholine iodide as substrate after 15 mins by Ellman's method
# [10] = molecular target: Amyloid-beta precursor protein (Homo sapiens) (UniProt P05067); experiment: Inhibition of Cu2+-induced amyloid beta (1 to 42) (unknown origin) aggregation after 24 hrs by thioflavin T fluorescence method
# Procedure, shortened: (§2)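 Aβ1-42 (25 µM final, HFIP-pretreated) with an equimolar amount of Cu2+ (25 µM) in HEPES pH 6.6 with 150 mM NaCl. Incubated with or without compound (10–35 µM final) 24 h at 37 °C. ThT in glycine-NaOH pH 8.5 added, fluorescence ex 446/em 490 nm. DMSO 12.5% final. Percent inhibition relative to no-inhibitor wells; triplicate, mean of 3 independent experiments.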
# [11] = molecular target: Amyloid-beta precursor protein (Homo sapiens) (UniProt P05067); experiment: Induction of amyloid beta (1 to 42) (unknown origin) disaggregation assessed as reduction of Cu2+-induced amyloid beta fibril formation at 25 uM after 24 hrs by thioflavin T fluorescence method; parameters: scale not given: the % may be the effect or the level left
# Procedure, shortened: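 Aβ1-42 (25 µM final, HFIP-pretreated) and Cu2+ (25 µM) in HEPES pH 6.6 with 150 mM NaCl, incubated 24 h at 37 °C. Test compound (25 µM final) then added for a further 24 h at 37 °C, wells sealed. Read by ThT in glycine-NaOH pH 8.5 (ex 446/em 490 nm). DMSO 12.5% final; triplicate.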
# [12] = molecular target: Amyloid-beta precursor protein (Homo sapiens) (UniProt P05067); experiment: Inhibition of Cu2+-induced amyloid beta (1 to 42) (unknown origin) aggregation at 25 uM after 24 hrs by thioflavin T fluorescence method; procedure, shortened: as §2
# Chain of Amyloid-beta precursor protein (Homo sapiens) (P05067 whole entry): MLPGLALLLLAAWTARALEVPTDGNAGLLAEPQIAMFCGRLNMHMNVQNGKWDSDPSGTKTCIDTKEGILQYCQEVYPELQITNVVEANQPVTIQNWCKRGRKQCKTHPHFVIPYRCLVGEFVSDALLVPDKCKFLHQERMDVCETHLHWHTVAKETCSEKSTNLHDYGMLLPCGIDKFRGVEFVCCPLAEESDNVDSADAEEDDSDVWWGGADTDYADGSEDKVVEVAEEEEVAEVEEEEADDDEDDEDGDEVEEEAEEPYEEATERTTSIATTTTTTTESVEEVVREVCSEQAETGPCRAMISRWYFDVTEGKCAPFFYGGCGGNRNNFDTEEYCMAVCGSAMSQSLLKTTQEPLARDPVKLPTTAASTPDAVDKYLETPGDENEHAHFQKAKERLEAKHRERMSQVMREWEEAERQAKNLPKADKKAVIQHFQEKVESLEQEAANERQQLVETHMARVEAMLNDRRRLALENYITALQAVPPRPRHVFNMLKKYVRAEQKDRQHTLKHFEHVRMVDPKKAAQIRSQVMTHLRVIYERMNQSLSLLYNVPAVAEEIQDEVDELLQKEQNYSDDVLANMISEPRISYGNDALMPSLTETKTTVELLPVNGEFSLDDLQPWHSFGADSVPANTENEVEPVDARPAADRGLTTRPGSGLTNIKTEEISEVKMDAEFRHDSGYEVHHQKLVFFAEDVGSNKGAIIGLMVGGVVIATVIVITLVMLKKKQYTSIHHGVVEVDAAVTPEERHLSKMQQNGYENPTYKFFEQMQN
# T1 sequence (O42275 whole entry): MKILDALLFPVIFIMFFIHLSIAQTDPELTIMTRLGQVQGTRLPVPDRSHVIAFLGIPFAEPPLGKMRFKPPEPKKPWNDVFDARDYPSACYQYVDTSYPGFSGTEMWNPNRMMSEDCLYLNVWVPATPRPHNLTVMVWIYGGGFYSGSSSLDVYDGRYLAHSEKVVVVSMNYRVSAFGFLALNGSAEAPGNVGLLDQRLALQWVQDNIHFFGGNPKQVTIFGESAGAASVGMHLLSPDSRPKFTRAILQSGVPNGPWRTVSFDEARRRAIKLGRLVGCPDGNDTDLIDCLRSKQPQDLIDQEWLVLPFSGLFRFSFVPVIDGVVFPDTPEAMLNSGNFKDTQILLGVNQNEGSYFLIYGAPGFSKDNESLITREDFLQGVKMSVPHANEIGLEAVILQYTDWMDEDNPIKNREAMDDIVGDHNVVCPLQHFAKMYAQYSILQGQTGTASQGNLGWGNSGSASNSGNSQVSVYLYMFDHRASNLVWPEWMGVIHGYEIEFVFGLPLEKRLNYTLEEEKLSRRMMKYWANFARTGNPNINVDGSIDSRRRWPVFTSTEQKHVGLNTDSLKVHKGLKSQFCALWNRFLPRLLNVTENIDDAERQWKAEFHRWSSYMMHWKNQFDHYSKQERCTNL
# Chain of Acetylcholinesterase (Homo sapiens, UniProt P22303) (P22303 whole entry): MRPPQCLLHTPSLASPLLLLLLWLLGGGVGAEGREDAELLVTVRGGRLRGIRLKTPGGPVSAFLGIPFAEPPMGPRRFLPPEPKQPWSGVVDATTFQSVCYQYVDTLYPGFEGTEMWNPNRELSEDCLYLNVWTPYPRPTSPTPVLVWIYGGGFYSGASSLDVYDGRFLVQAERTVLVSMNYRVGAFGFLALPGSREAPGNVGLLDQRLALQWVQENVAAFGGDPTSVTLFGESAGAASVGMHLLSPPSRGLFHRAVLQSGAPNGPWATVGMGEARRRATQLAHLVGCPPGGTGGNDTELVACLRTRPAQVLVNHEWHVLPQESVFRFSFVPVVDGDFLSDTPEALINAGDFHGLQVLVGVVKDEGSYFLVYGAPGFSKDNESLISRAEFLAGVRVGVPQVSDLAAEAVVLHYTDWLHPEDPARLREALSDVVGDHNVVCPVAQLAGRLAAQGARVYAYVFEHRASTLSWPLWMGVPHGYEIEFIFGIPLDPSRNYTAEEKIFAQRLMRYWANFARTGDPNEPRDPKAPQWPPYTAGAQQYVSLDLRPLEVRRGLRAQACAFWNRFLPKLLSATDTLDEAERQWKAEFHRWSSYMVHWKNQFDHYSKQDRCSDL
# Chain of Butyrylcholinesterase (Rattus norvegicus) (Q9JKC1 as listed by the source): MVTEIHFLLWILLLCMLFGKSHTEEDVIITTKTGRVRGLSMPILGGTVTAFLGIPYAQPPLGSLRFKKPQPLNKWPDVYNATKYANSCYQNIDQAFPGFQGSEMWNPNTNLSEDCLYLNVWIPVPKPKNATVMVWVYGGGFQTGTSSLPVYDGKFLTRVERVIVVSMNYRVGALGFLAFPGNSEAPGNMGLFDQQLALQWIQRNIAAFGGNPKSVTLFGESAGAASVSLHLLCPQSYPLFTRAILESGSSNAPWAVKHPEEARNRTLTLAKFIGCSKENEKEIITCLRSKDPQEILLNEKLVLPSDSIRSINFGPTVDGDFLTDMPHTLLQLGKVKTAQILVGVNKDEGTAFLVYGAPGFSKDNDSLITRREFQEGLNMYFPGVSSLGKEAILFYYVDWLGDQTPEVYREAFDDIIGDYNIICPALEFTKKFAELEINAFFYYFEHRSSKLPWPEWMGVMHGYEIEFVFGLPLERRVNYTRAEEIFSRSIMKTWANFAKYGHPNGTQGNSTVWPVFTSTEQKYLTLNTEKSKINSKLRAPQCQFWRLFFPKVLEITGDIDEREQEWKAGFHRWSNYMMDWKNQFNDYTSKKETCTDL
smiles,measurement,setting,value
CCN(CCCCOc1ccc(-c2coc3cc(OCCCCN(CC)Cc4ccccc4OC)cc(O)c3c2=O)cc1)Cc1ccccc1OC,IC50,[1],140 nM
same,Activity,[2],0.3
same,IC50,[3],90 nM
same,Ki,[4],140 nM
same,inhibition,[5],20%
same,inhibition,[6],Dose-dependent effect
same,Activity,[7],Dose-dependent effect
same,inhibition,[8],35%
same,IC50,[9],350 nM
same,inhibition,[10],Dose-dependent effect
same,Activity,[11],72.1%
same,inhibition,[12],77.8%
